Laboratory results: ChEMBL document CHEMBL3603777, “Carbon nanotubes supported tyrosinase in the synthesis of lipophilic hydroxytyrosol and dihydrocaffeoyl catechols with antiviral activity against DNA and RNA viruses” (Bioorg Med Chem, 2015)
Converted amounts (≈) assume the structure as drawn. The source made the active and inactive calls. No cut-off for these calls is given here.

Experiments:
[1] = system: Echovirus E9; assay: Antiviral activity against Human echovirus type 9 VR-1050 infected in African green monkey Vero cells assessed as inhibition of virus-induced plaque formation/cytopathogenicity; format: functional; conditions: Enterovirus B, VR-1050, Vero; read-out: ID50 (the source's name)
How it was run: (§1)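 Cell monolayers infected at MOI 0.1 and treated with compound at 25 to 200 μg/mL. Compounds dissolved in DMSO, diluted in maintenance medium (DMEM, 2% heat-inactivated FCS), final DMSO at most 0.01%. Acyclovir is the reference. ID50 is the concentration giving 50% reduction of plaque formation or virus-induced cytopathogenicity, from dose–response curves by linear regression. Values are the mean of three separate assays.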

[2] = system: Human adenovirus 2; assay: Antiviral activity against Adenovirus type 2 VR-1080 infected in human Hep2 cells assessed as inhibition of virus-induced plaque formation/cytopathogenicity; format: functional; conditions: Human mastadenovirus C, VR-1080, HEp-2; read-out: ID50 (the source's name); how it was run: as §1
[3] = system: Human alphaherpesvirus 2; assay: Antiviral activity against Herpes simplex type 2 VR-734 infected in African green monkey Vero cells assessed as inhibition of virus-induced plaque formation/cytopathogenicity; format: functional; conditions: Human alphaherpesvirus 2, VR-734, Vero; read-out: ID50 (the source's name); how it was run: as §1
[4] = Cytotoxicity against human Hep2 cells after 24 hrs by MTT assay; format: cell-based, HEp-2
[5] = Cytotoxicity against human HFF1 cells after 24 hrs by MTT assay; format: cell-based, HFF-1
[6] = system: Human adenovirus 5; assay: Antiviral activity against Adenovirus type 5 VR-1523 infected in human Hep2 cells assessed as inhibition of virus-induced plaque formation/cytopathogenicity; format: functional; conditions: Human mastadenovirus C, VR-1523, HEp-2; read-out: ID50 (the source's name); how it was run: as §1
[7] = Cytotoxicity against African green monkey Vero cells after 24 hrs by MTT assay; format: cell-based; conditions: chlorocebus sabaeus
[8] = system: Cytomegalovirus; assay: Antiviral activity against Cytomegalovirus VR-538 infected in human HFF1 cells assessed as inhibition of virus-induced plaque formation/cytopathogenicity; format: functional; conditions: Human betaherpesvirus 5, VR-538, HFF-1; read-out: ID50 (the source's name); how it was run: as §1
[9] = system: Coxsackievirus B3; assay: Antiviral activity against Coxsackie type B3 virus VR-1034 infected in African green monkey Vero cells assessed as inhibition of virus-induced plaque formation/cytopathogenicity; format: functional; conditions: Enterovirus B, VR-1034, Vero; read-out: ID50 (the source's name); how it was run: as §1
[10] = system: Human alphaherpesvirus 1; assay: Antiviral activity against Herpes simplex type 1 VR-260 infected in African green monkey Vero cells assessed as inhibition of virus-induced plaque formation/cytopathogenicity; format: functional; conditions: Human alphaherpesvirus 1, VR-260, Vero; read-out: ID50 (the source's name); how it was run: as §1
[11] = system: Human poliovirus 1 strain Sabin; assay: Antiviral activity against Poliovirus type 1 Sabin VR-1562 infected in African green monkey Vero cells assessed as inhibition of virus-induced plaque formation/cytopathogenicity; format: functional; conditions: Enterovirus C, VR-1562, Vero; read-out: ID50 (the source's name); how it was run: as §1
[12] = system: Human alphaherpesvirus 1; assay: Antiviral activity against Herpes simplex type 1 VR-260 infected in African green monkey Vero cells assessed as inhibition of virus replication at 5 times ID50 treated 1 hr after virus adsorption period measured after 12 hrs by plaque assay; format: functional, organism-based
How it was run: (§2)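 Confluent Vero monolayers infected with HSV-1 at MOI 0.1, 2 h adsorption at 4 °C for synchronous replication. Inoculum then removed and fresh medium with or without compound added at various times after adsorption. Incubation at 37 °C for 12 h, cultures frozen, virus yield titrated by plaque assay. Mean ± SEM of three separate assays.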

[13] = system: Human alphaherpesvirus 1; assay: Antiviral activity against Herpes simplex type 1 VR-260 infected in African green monkey Vero cells assessed as inhibition of virus replication at 5 times ID50 treated 2 hrs after virus adsorption period measured after 12 hrs by plaque assay; format: functional, organism-based; how it was run: as §2
[14] = system: Human alphaherpesvirus 1; assay: Antiviral activity against Herpes simplex type 1 VR-260 infected in African green monkey Vero cells assessed as virucidal activity at 5 times ID50 after 1 hr by plaque assay; format: functional, organism-based
How it was run: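 HSV-1 suspension (10⁶ PFU/mL) mixed 1:1 by volume with DMEM containing compound at 5× ID50, held 1 h at 37 °C. Residual infectivity measured by plaque assay on Vero cells after diluting below the inhibitory concentration.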

[15] = system: Human alphaherpesvirus 1; assay: Antiviral activity against Herpes simplex type 1 VR-260 infected in African green monkey Vero cells assessed as protection of host cells from viral infection […] by plaque assay; format: functional, organism-based
[16] = system: Human alphaherpesvirus 1; assay: Antiviral activity against Herpes simplex type 1 VR-260 infected in African green monkey Vero cells assessed as reduction of virus yield at 5 times ID50 treated 2 hrs after virus adsorption period measured after 12 hrs by plaque assay; format: functional, organism-based; how it was run: as §2
[17] = system: Human alphaherpesvirus 1; assay: Inhibition of Herpes simplex type 1 VR-260 adsorption in African green monkey Vero cells assessed as cell-associated viral activity at 5 times ID50 after 120 mins by plaque assay; format: functional, organism-based
How it was run: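 Infective center assay. HSV-1 (10⁶ PFU/mL) preincubated 60 min at 37 °C with compound, chilled to 4 °C, then added to a Vero suspension (10⁶ cells/mL) precooled ≥1 h at 4 °C. Adsorption for 120 min at 4 °C. Cells washed three times with cold DMEM, serially diluted and plaque assayed for cell-associated virus.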

SMILES	IC50 [1] [µg/mL]	IC50 [2] [µg/mL]	IC50 [3] [µg/mL]	CC50 at 24 h [4] [µg/mL]	CC50 at 24 h [5] [µg/mL]	IC50 [6] [µg/mL]	CC50 at 24 h [7] [µg/mL]	IC50 [8] [µg/mL]	IC50 [9] [µg/mL]	IC50 [10] [µg/mL]	IC50 [11] [µg/mL]	Activity [12]	Activity [13]	Activity [14]	Activity [15]	Activity [16]	inhibition [17]
CCC(=O)OCCc1ccc(O)c(O)c1	> 40	> 40	40 (≈ 190 µM)	40 (≈ 190 µM)	40 (≈ 190 µM)	> 40	40 (≈ 190 µM)	> 40	> 40	20 (≈ 95.1 µM)	> 40						
O=C(O)CCc1ccc(O)c(O)c1 [DIHYDROCAFFEIC ACID]	> 200	> 200		> 200	> 200	> 200	> 200	> 200	> 200	> 200	> 200						
CCOC(=O)CCc1ccc(O)c(O)c1	> 75	> 40	60 (≈ 285 µM)	40 (≈ 190 µM)	40 (≈ 190 µM)	> 40	75 (≈ 357 µM)	40 (≈ 190 µM)	20 (≈ 95.1 µM)	15 (≈ 71.4 µM)	> 75	Active	inactive	inactive	inactive	Active	inactive
CC(=O)OCCc1ccc(O)c(O)c1	> 100	> 50	40 (≈ 204 µM)	50 (≈ 255 µM)	50 (≈ 255 µM)	> 50	100 (≈ 510 µM)	> 50	50 (≈ 255 µM)	20 (≈ 102 µM)	> 100						
CCCCC(=O)OCCc1ccc(O)c(O)c1	> 25	> 25		25 (≈ 105 µM)	25 (≈ 105 µM)	> 25	25 (≈ 105 µM)	> 25	> 25	25 (≈ 105 µM)	> 25						
COC(=O)CCc1ccc(O)c(O)c1	> 100	> 100	> 100	100 (≈ 510 µM)	100 (≈ 510 µM)	> 100	100 (≈ 510 µM)	100 (≈ 510 µM)	> 100	> 100	> 100						
CCCC(=O)OCCc1ccc(O)c(O)c1 [HYDROXYTYROSOL BUTANOATE]	> 100	> 100	100 (≈ 446 µM)	100 (≈ 446 µM)	100 (≈ 446 µM)	> 100	100 (≈ 446 µM)	> 100	> 100	> 100	> 100						
CCCCOC(=O)CCc1ccc(O)c(O)c1	> 200	> 200	> 200	200 (≈ 839 µM)	100 (≈ 420 µM)	> 200	200 (≈ 839 µM)	25 (≈ 105 µM)	100 (≈ 420 µM)	> 200	> 200						
CCCOC(=O)CCc1ccc(O)c(O)c1	> 200	> 200		> 200		> 200	> 200		> 200	> 200	> 200						
